Measured values from PMC6433393 (Journal of chromatography. B, Analytical technologies in …, 2012).
Blank lines part the entries; values can stand above or below the compound they belong to.

Experiments:
[1] = Stability of MX stock solution; format: physicochemical; details: for Recovery ± SD (n = 6): Stock solution 2.00 mg/ml
Summary of the method: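 The 2.00 mg/ml stock was stored at 4 °C or at 23 °C, then serially diluted to 45.0 ng/ml in 1% formic acid. It was derivatised with IS and analysed by MRM LC-MS/MS. Six parallel measurements gave the mean analyte/IS peak-area ratio, expressed as percent recovery against freshly prepared stock.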

[2] = Stability of MX in human plasma QCs; format: in vitro ADME; details: for recoveries of QC samples: three concentrations (3.50, 45.0 and 450 ng/ml)
Summary of the method: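 Plasma QCs were prepared in pooled human plasma with 10% 0.100 N HCl and held on the bench (23 °C), in the autosampler (15 °C), through freeze-thaw cycles (−70 to 23 °C) or at −70 °C. Samples were derivatised with 4-(N,N-diethylamino)benzaldehyde (70 °C, 1 h), extracted into MTBE and run by MRM LC-MS/MS. The mean MX/MX-d3 peak-area ratio (n = 6) relative to freshly prepared QCs is given as percent recovery.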

[3] = Stability of MX in human whole blood kept in ice bath before centrifugation; format: in vitro ADME
Summary of the method: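 From one patient, five 2-ml lithium-heparin blood tubes were drawn 70 min after infusion and kept in an ice bath. They were centrifuged 0, 30, 60, 90 and 120 min after drawing (1500 × g, 4 °C, 5 min). Plasma was analysed later by the derivatisation LC-MS/MS method, and the mean, SD and %CV were calculated.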

[4] = Phase I clinical trial pharmacokinetic study of MX; format: in vivo, human; details: for Measured [MX] First analysis / Measured [MX] Re-analysis after 9 months: patient plasma; for Measured [MX] Re-analysis after 9 months: after 9-month storage at −70 °C
Summary of the method: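 Heparinised blood was iced, spun (1500 × g, 4 °C, 5 min), and plasma stored at −70 °C. Plasma was derivatised and assayed by LC-MS/MS against a calibration curve. Infusion data were fitted one-compartment; 1-h data were analysed by NCA.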

[5] = clinical trials, TMZ dosing regimen 150 mg/m^2/day; cited from earlier work
[6] = patients, 1-h iv infusion, 20 patients (46 cycles), with oral TMZ

Recovery ± SD (n = 6) ([1]; Bench-top 23 °C, 18 hours): 98.4 ± 6% | Recovery ± SD (n = 6) ([1]; Refrigerator 4 °C, 5 months): 96.4 ± 7% | recoveries of stock solutions ([1]; refrigerator (4 °C) and bench top (23 °C)): 96.4–98.4% | Recovery ± SD (n = 6) ([2]; High QC 450 ng/ml plasma, Autosampler 15 °C, 3 days): 96.9 ±3% | Recovery ± SD (n = 6) ([2]; High QC 450 ng/ml plasma, Bench-top 23 °C, 18 hours): 95.7 ± 2% | Recovery ± SD (n = 6) ([2]; High QC 450 ng/ml plasma, Deep freezer (Long-term) −70 °C, 5 months): 103 ± 2% | Recovery ± SD (n = 6) ([2]; High QC 450 ng/ml plasma, Freeze & thaw −70 to 23 °C, 3 cycles): 96.2 ± 2% | Recovery ± SD (n = 6) ([2]; Low QC 3.50 ng/ml plasma, Autosampler 15 °C, 3 days): 90.7 ±6% | Recovery ± SD (n = 6) ([2]; Low QC 3.50 ng/ml plasma, Bench-top 23 °C, 18 hours): 89.4 ± 4% | Recovery ± SD (n = 6) ([2]; Low QC 3.50 ng/ml plasma, Deep freezer (Long-term) −70 °C, 5 months): 95.7 ±3% | Recovery ± SD (n = 6) ([2]; Low QC 3.50 ng/ml plasma, Freeze & thaw −70 to 23 °C, 3 cycles): 96.6 ± 2% | Recovery ± SD (n = 6) ([2]; Mid QC 45.0 ng/ml plasma, Autosampler 15 °C, 3 days): 94.5 ± 5% | Recovery ± SD (n = 6) ([2]; Mid QC 45.0 ng/ml plasma, Bench-top 23 °C, 18 hours): 94.5 ± 4% | Recovery ± SD (n = 6) ([2]; Mid QC 45.0 ng/ml plasma, Deep freezer (Long-term) −70 °C, 5 months): 101 ± 2% | Recovery ± SD (n = 6) ([2]; Mid QC 45.0 ng/ml plasma, Freeze & thaw −70 to 23 °C, 3 cycles): 94.4 ± 2% | recoveries of QC samples ([2]; autosampler (15 °C)): 90.7–96.9% | recoveries of QC samples ([2]; bench top): 89.4–95.7% | recoveries of QC samples ([2]; long-term storage (5 months)): 95.7–103% | recoveries of QC samples ([2]; three freeze-and-thaw cycles (−70 to 23 °C)): 94.4–96.6% | changes in MX concentration in human whole blood ([3]; over a period of 2 hours, samples kept in an ice bath): no significant changes | measured MX concentration, mean value ([3]; patient blood, ice bath, centrifuged 0-120 min after drawing, SD 0.1 ng/ml): 10.5 ng/mL | Measured [MX] First analysis ([4]; sampling 0.250 h): 5.36 ng/mL | Measured [MX] Re-analysis after 9 months ([4]; sampling 0.250 h): 5.69 ng/mL | Measured [MX] First analysis ([4]; sampling 0.500 h): 8.95 ng/mL | Measured [MX] Re-analysis after 9 months ([4]; sampling 0.500 h): 10.2 ng/mL | Measured [MX] First analysis ([4]; sampling 0.750 h): 16.2 ng/mL | Measured [MX] Re-analysis after 9 months ([4]; sampling 0.750 h): 18.2 ng/mL | Measured [MX] First analysis ([4]; sampling 0.983 h): 20.5 ng/mL | Measured [MX] Re-analysis after 9 months ([4]; sampling 0.983 h): 22.1 ng/mL | Measured [MX] First analysis ([4]; sampling 1.17 h): 25 ng/mL | Measured [MX] Re-analysis after 9 months ([4]; sampling 1.17 h): 27.1 ng/mL | Measured [MX] First analysis ([4]; sampling 2.00 h): 24.2 ng/mL | Measured [MX] Re-analysis after 9 months ([4]; sampling 2.00 h): 24.3 ng/mL | Measured [MX] First analysis ([4]; sampling 4.00 h): 18.3 ng/mL | Measured [MX] Re-analysis after 9 months ([4]; sampling 4.00 h): 20 ng/mL | Measured [MX] First analysis ([4]; sampling 6.00 h): 19 ng/mL | Measured [MX] Re-analysis after 9 months ([4]; sampling 6.00 h): 19.5 ng/mL | Measured [MX] First analysis ([4]; sampling 8.00 h): 18.9 ng/mL | Measured [MX] Re-analysis after 9 months ([4]; sampling 8.00 h): 17.5 ng/mL | Measured [MX] First analysis ([4]; sampling 12.0 h): 15.6 ng/mL | Measured [MX] Re-analysis after 9 months ([4]; sampling 12.0 h): 16.2 ng/mL | Measured [MX] First analysis ([4]; sampling 24.0 h): 13.3 ng/mL | Measured [MX] Re-analysis after 9 months ([4]; sampling 24.0 h): 13.2 ng/mL | Measured [MX] First analysis ([4]; sampling 48.0 h): 9.46 ng/mL | Measured [MX] Re-analysis after 9 months ([4]; sampling 48.0 h): 10 ng/mL | Measured [MX] First analysis ([4]; sampling 72.0 h): 6.56 ng/mL | Measured [MX] Re-analysis after 9 months ([4]; sampling 72.0 h): 6.46 ng/mL | Measured [MX] First analysis ([4]; sampling 96.0 h): 4.46 ng/mL | Measured [MX] Re-analysis after 9 months ([4]; sampling 96.0 h): 4.76 ng/mL | Measured [MX] First analysis ([4]; sampling 120 h): 3.55 ng/mL | Measured [MX] Re-analysis after 9 months ([4]; sampling 120 h): 3.69 ng/mL | Measured [MX] First analysis ([4]; sampling 168 h): 2.11 ng/mL | Measured [MX] Re-analysis after 9 months ([4]; sampling 168 h): 2.29 ng/mL | Measured [MX] First analysis ([4]; sampling 192 h): 1.55 ng/mL | Measured [MX] Re-analysis after 9 months ([4]; sampling 192 h): 1.76 ng/mL | Measured [MX] First analysis ([4]; sampling 216 h): 1.22 ng/mL | Measured [MX] Re-analysis after 9 months ([4]; sampling 216 h): 1.39 ng/mL | mean Cmax [4, 6]: 14.98 ng/mL | mean t1/2 [4, 6]: 54.21 h
Structure (SMILES): CON [MX, Methoxyamine]

Structure (SMILES): Cn1nnc2c(C(N)=O)ncn2c1=O [TMZ, Temozolomide]
maximum concentrations (Cmax) in human plasma [5]: below 10 μg/ml
